Assay results: ChEMBL document CHEMBL1137280, “Synthesis and structure-activity studies of novel benzocycloheptanone oxazolidinone antibacterial agents” (Bioorg Med Chem Lett, 2006)
Converted amounts (≈) assume the structure as drawn.

Legend:
Type in all cases: functional
Streptococcus pneumoniae = assay: Antibacterial activity against Streptococcus pneumoniae SVI SP-3
How it was run: (§1)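 MIC determined by broth microdilution following Clinical and Laboratory Standards Institute (formerly NCCLS) guidelines, across a panel of Gram-positive and fastidious Gram-negative organisms.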

Escherichia coli = assay: Antibacterial activity against Escherichia coli by transcription and translation assay
How it was run: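 Coupled in vitro transcription and translation system from Escherichia coli with a luciferase reporter; inhibition is read as loss of luciferase signal.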

Staphylococcus aureus = assay: Antibacterial activity against Staphylococcus aureus UC-76 SA-1; how it was run: as §1
Enterococcus faecalis = assay: Antibacterial activity against Enterococcus faecalis MGH-2 EF1-1; how it was run: as §1
Streptococcus pyogenes = assay: Antibacterial activity against Streptococcus pyogenes C-203; how it was run: as §1
Moraxella catarrhalis = assay: Antibacterial activity against Moraxella catarrhalis BC-3531; how it was run: as §1
Haemophilus influenzae = assay: Antibacterial activity against Haemophilus influenzae HI3542; conditions: HI-3542; how it was run: as §1

Compound	MIC (Streptococcus pneumoniae) [µg/mL]	IC50 (Escherichia coli) [µM]	MIC (Staphylococcus aureus) [µg/mL]	MIC (Enterococcus faecalis) [µg/mL]	MIC (Streptococcus pyogenes) [µg/mL]	MIC (Moraxella catarrhalis) [µg/mL]	MIC (Haemophilus influenzae) [µg/mL]
CC(=O)NC[C@H]1CN(c2ccc(C(C)=O)cc2)C(=O)O1 [DUP-721]	2 (≈ 7.24 µM)	7.5	2 (≈ 7.24 µM)	2 (≈ 7.24 µM)	1 (≈ 3.62 µM)	–	–
CC(=O)NC[C@H]1CN(c2ccc3c(c2F)CCCCC3=O)C(=O)O1	4 (≈ 12 µM)	8.9	16 (≈ 47.9 µM)	8 (≈ 23.9 µM)	8 (≈ 23.9 µM)	–	–
CC(=O)NC[C@H]1CN(c2cnc3c(c2)CCCCC3=O)C(=O)O1	16 (≈ 50.4 µM)	13	8 (≈ 25.2 µM)	8 (≈ 25.2 µM)	4 (≈ 12.6 µM)	–	–
CC(=O)NC[C@H]1CN(c2ccc3c(c2)CCCCCC3=O)C(=O)O1	4 (≈ 12.1 µM)	5.9	4 (≈ 12.1 µM)	8 (≈ 24.2 µM)	2 (≈ 6.05 µM)	–	–
CC(=O)NC[C@H]1CN(c2ccc3c(c2)CCC/C(=C\c2ccncc2)C3=O)C(=O)O1	0.5 (≈ 1.23 µM)	1.7	1 (≈ 2.47 µM)	1 (≈ 2.47 µM)	–	8 (≈ 19.7 µM)	16 (≈ 39.5 µM)
CC(=O)NC[C@H]1CN(c2ccc3c(c2)CCCCC3=O)C(=O)O1	0.5 (≈ 1.58 µM)	3.9	1 (≈ 3.16 µM)	0.5 (≈ 1.58 µM)	0.5 (≈ 1.58 µM)	–	–
CC(=O)NC[C@H]1CN(c2ccc(N3CCOCC3)c(F)c2)C(=O)O1 [LINEZOLID]	–	3.3	–	–	1 (≈ 2.96 µM)	–	16 (≈ 47.4 µM)
CC(=O)NC[C@H]1CN(c2ccc3c(c2)CCCC=C3)C(=O)O1	0.5 (≈ 1.66 µM)	1.3	1 (≈ 3.33 µM)	1 (≈ 3.33 µM)	0.5 (≈ 1.66 µM)	–	–
CC(=O)NC[C@H]1CN(c2ccc3c(c2)CCC3=O)C(=O)O1 [PNU-82965]	2 (≈ 6.94 µM)	21	8 (≈ 27.7 µM)	8 (≈ 27.7 µM)	2 (≈ 6.94 µM)	–	–
CC(=O)NC[C@H]1CN(c2ccc3c(c2)CCC/C(=C\c2ccc(OCCCN(C)C)cc2)C3=O)C(=O)O1	0.125 (≈ 0.247 µM)	1.2	1 (≈ 1.98 µM)	0.5 (≈ 0.989 µM)	–	4 (≈ 7.91 µM)	16 (≈ 31.6 µM)
CC(=O)NC[C@H]1CN(c2cc3c(cc2F)C(=O)CCCC3)C(=O)O1	32 (≈ 95.7 µM)	90	64 (≈ 191 µM)	64 (≈ 191 µM)	32 (≈ 95.7 µM)	–	–
CC(=O)NC[C@H]1CN(c2ccc3c(c2)CCC/C(=C\c2ccc(CCO)cc2)C3=O)C(=O)O1	0.25 (≈ 0.557 µM)	2.6	1 (≈ 2.23 µM)	0.5 (≈ 1.11 µM)	–	4 (≈ 8.92 µM)	16 (≈ 35.7 µM)
CC(=O)NC[C@H]1CN(c2cc(F)c3c(c2)CCCC=C3)C(=O)O1	1 (≈ 3.14 µM)	9.3	2 (≈ 6.28 µM)	2 (≈ 6.28 µM)	1 (≈ 3.14 µM)	–	–
CC(=O)NC[C@H]1CN(c2cc(F)c3c(c2)CCCCC3=O)C(=O)O1	2 (≈ 5.98 µM)	9.4	8 (≈ 23.9 µM)	4 (≈ 12 µM)	2 (≈ 5.98 µM)	–	–
CC(=O)NC[C@H]1CN(c2ccc3c(c2)CCC/C(=C\c2ccc(F)cc2)C3=O)C(=O)O1	0.25 (≈ 0.592 µM)	2.7	0.5 (≈ 1.18 µM)	0.5 (≈ 1.18 µM)	–	2 (≈ 4.73 µM)	2 (≈ 4.73 µM)
CC(=O)NC[C@H]1CN(c2ccc3c(c2)CCC/C(=C\c2ccsc2)C3=O)C(=O)O1	0.125 (≈ 0.305 µM)	1.1	2 (≈ 4.87 µM)	0.5 (≈ 1.22 µM)	–	1 (≈ 2.44 µM)	2 (≈ 4.87 µM)
CC(=O)NC[C@H]1CN(c2ccc3c(c2)CCC/C(=C\c2cccc(C#N)c2)C3=O)C(=O)O1	0.25 (≈ 0.582 µM)	1.7	0.5 (≈ 1.16 µM)	0.25 (≈ 0.582 µM)	–	2 (≈ 4.66 µM)	32 (≈ 74.5 µM)

The next lines start with the values.

MIC (Streptococcus pneumoniae) [µg/mL]	IC50 (Escherichia coli) [µM]	MIC (Staphylococcus aureus) [µg/mL]	MIC (Enterococcus faecalis) [µg/mL]	MIC (Streptococcus pyogenes) [µg/mL]	MIC (Moraxella catarrhalis) [µg/mL]	MIC (Haemophilus influenzae) [µg/mL]	Compound
0.25 (≈ 0.509 µM)	1.5	2 (≈ 4.07 µM)	2 (≈ 4.07 µM)	–	8 (≈ 16.3 µM)	32 (≈ 65.1 µM)	CC(=O)NC[C@H]1CN(c2ccc3c(c2)CCC/C(=C\c2ccc(OCCN(C)C)cc2)C3=O)C(=O)O1
8 (≈ 26.5 µM)	4	32 (≈ 106 µM)	16 (≈ 52.9 µM)	16 (≈ 52.9 µM)	–	–	CC(=O)NC[C@H]1CN(c2ccc3c(c2)C(=O)CCC3)C(=O)O1
0.25 (≈ 0.618 µM)	2.7	1 (≈ 2.47 µM)	0.5 (≈ 1.24 µM)	–	4 (≈ 9.89 µM)	16 (≈ 39.6 µM)	CC(=O)NC[C@H]1CN(c2ccc3c(c2)CCC/C(=C\c2ccccc2)C3=O)C(=O)O1
0.25 (≈ 0.614 µM)	1.6	1 (≈ 2.45 µM)	0.5 (≈ 1.23 µM)	–	4 (≈ 9.82 µM)	16 (≈ 39.3 µM)	CC(=O)NC[C@H]1CN(c2ccc3c(c2)CCC/C(=C\c2cccn2C)C3=O)C(=O)O1
0.125 (≈ 0.297 µM)	0.95	0.5 (≈ 1.19 µM)	0.5 (≈ 1.19 µM)	–	2 (≈ 4.76 µM)	8 (≈ 19 µM)	CC(=O)NC[C@H]1CN(c2ccc3c(c2)CCC/C(=C\c2ccc(O)cc2)C3=O)C(=O)O1
0.25 (≈ 0.518 µM)	2.8	1 (≈ 2.07 µM)	0.5 (≈ 1.04 µM)	–	4 (≈ 8.29 µM)	16 (≈ 33.2 µM)	CC(=O)NC[C@H]1CN(c2ccc3c(c2)CCC/C(=C\c2ccc(S(C)(=O)=O)cc2)C3=O)C(=O)O1
8 (≈ 26.5 µM)	8	64 (≈ 212 µM)	> 64	2 (≈ 6.61 µM)	–	–	CC(=O)NC[C@H]1CN(c2ccc3c(c2)CCCCC3)C(=O)O1
8 (≈ 22.7 µM)	14	32 (≈ 90.8 µM)	16 (≈ 45.4 µM)	16 (≈ 45.4 µM)	–	–	CC(=O)NC[C@H]1CN(c2cc(F)c3c(c2F)CCCCC3=O)C(=O)O1
